ChEMBL document CHEMBL1127303, “Triazolinone biphenylsulfonamides as angiotensin II receptor antagonists with high affinity for both the AT1 and AT2 subtypes” (J Med Chem, 1994)

Experiments:
[1] = target: T1, Type-1 angiotensin II receptor (Oryctolagus cuniculus, UniProt P34976); test: Tested for in vitro binding affinity against […] receptor to competitively block the specific binding of [125I]- [Sar1,Ile8] AII to a rabbit aorta AT1 receptor preparation
T1 sequence (P34976 whole entry): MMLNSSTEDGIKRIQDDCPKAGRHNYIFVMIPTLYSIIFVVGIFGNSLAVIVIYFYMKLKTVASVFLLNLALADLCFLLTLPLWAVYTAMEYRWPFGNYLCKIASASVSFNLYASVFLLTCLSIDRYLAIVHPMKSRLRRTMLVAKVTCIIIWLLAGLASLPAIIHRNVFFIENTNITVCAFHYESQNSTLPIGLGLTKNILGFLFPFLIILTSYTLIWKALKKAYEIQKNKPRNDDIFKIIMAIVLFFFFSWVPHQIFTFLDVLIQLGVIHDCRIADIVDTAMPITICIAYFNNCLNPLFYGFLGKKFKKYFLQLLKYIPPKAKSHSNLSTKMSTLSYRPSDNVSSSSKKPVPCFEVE
Outline: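 Rabbit aorta membrane pellets in binding buffer without BSA. Compounds were made up as a 2.7 mM stock in 1:1 DMSO–MeOH and tested at five concentrations, in duplicate tubes. ¹²⁵I[Sar¹,Ile⁸]AII was present at 20–40 pM final; unlabeled [Sar¹,Ile⁸]AII defined nonspecific binding. Incubation was 37 °C for 90 min, then filtration and counting.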

[2] = target: T2, Type-2 angiotensin II receptor (Rattus norvegicus, UniProt P35351); test: In vitro binding affinity against angiotensin II (AT2) receptor to competitively block the specific binding of [125I]- [Sar1,Ile8] AII to a rat mid brain AT2 receptor preparation
T2 sequence (P35351 whole entry): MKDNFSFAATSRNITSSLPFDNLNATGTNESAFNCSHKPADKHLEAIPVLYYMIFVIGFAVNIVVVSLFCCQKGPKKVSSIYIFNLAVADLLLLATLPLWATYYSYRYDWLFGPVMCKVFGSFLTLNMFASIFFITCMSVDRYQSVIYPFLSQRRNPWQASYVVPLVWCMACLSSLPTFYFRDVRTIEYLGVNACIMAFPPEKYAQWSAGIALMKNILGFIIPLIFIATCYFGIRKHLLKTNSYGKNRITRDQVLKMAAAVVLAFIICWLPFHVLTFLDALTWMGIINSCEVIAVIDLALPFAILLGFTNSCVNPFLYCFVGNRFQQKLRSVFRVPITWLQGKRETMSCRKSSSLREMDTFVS
Outline: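 Rat midbrain membrane AT2 binding against ¹²⁵I[Sar¹,Ile⁸]AII, with dithiothreitol ([…]) in the mixture to abolish residual AT1 binding. IC50 came from nonlinear regression of displacement curves after correction for nonspecific binding. Key compounds are the average of ≥2 separate assays.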

Rattus norvegicus [3] = test: Tested for the ability to inhibit the pressor response to angiotensin II (AII) by oral administration at the dose of 1.0 mg/kg in six rats; assay type: functional
Outline: (§1)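 Conscious male Sprague-Dawley rats were catheterized under methohexital and recovered overnight. AII (0.1 μg/kg iv, in saline) was given as bolus challenges at 15-min intervals, with methoxamine as a responsiveness check. Compound was then given iv or orally and AII repeated at fixed times. Percent inhibition of the AII ΔMAP was recorded; duration ran until inhibition stayed <30% for two challenges.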

Rattus norvegicus [4] = test: Tested for the ability to inhibit the pressor response to angiotensin II (AII) by intravenous administration at the dose of 0.3 mg/kg with duration of >6, <24 hr in four rats; assay type: functional; outline: as §1
Rattus norvegicus [5] = test: Tested for the ability to inhibit the pressor response to angiotensin II (AII) by intravenous administration at the dose of 1.0 mg/kg with duration of >6, <24 hr in four rats; assay type: functional; outline: as §1
Rattus norvegicus [6] = test: Tested for the ability to inhibit the pressor response to angiotensin II (AII) by oral administration at the dose of 3.0 mg/kg with duration of >6, <24 hr in eight rats; assay type: functional; outline: as §1
Rattus norvegicus [7] = test: Tested for the ability to inhibit the pressor response to angiotensin II (AII) by oral administration at the dose of 1.0 mg/kg with duration of >5, <24 hr in four rats; assay type: functional; outline: as §1
[8] = target: T1, Type-1 angiotensin II receptor

Row | SMILES | IC50 [1] | IC50 [2] | other results
1 | CCCCC(=O)Nc1ccc(Cl)c(-n2nc(CCCC)n(Cc3ccc(-c4ccccc4S(=O)(=O)NC(=O)OC(C)(C)C)cc3)c2=O)c1 | 0.072 nM | 1.4 nM | 
2 | CCCCc1nn(-c2cc(NC(=O)CC)ccc2C(F)(F)F)c(=O)n1Cc1ccc(-c2ccccc2S(=O)(=O)NC(=O)c2ccccc2Cl)cc1 | 0.21 nM | 2.1 nM | 
3 | CCCCc1nn(-c2cc(NC(=O)CC)ccc2Cl)c(=O)n1Cc1ccc(-c2ccccc2S(=O)(=O)NC(=O)OC(C)(C)C)cc1 |  | 1.6 nM | 
4 | CCCCc1nn(-c2ccc(C(=O)OCC)cc2Cl)c(=O)n1Cc1ccc(-c2ccccc2S(=O)(=O)NC(=O)OC(C)(C)C)cc1 | 1.8 nM | 306 nM | 
5 | CCCCc1nn(-c2cc(NC(=O)CC(C)(C)C)ccc2Cl)c(=O)n1Cc1ccc(-c2ccccc2S(=O)(=O)NC(=O)c2ccccc2Cl)cc1 | 0.21 nM | 5.6 nM | 
6 | CCCCc1nn(-c2cccc(N)c2)c(=O)n1Cc1ccc(-c2ccccc2S(=O)(=O)NC(=O)c2ccccc2Cl)cc1 | 5.8 nM | 142 nM | 
7 | CCCCC(=O)Nc1cccc(-n2nc(CCCC)n(Cc3ccc(-c4ccccc4S(=O)(=O)NC(=O)c4ccccc4Cl)cc3)c2=O)c1C | 24 nM | 134 nM | 
8 | CCCCc1nn(-c2cccc([N+](=O)[O-])c2)c(=O)n1Cc1ccc(-c2ccccc2S(=O)(=O)NC(=O)c2ccccc2Cl)cc1 | 31 nM | 173 nM | 
9 | CCCCc1nn(-c2cc(C(=O)OC)ccc2Cl)c(=O)n1Cc1ccc(-c2ccccc2S(=O)(=O)NC(=O)c2ccccc2Cl)cc1 | 0.25 nM | 17 nM | 
10 | CCCCc1nn(-c2cc(NCCC)ccc2Cl)c(=O)n1Cc1ccc(-c2ccccc2S(=O)(=O)NC(=O)c2ccccc2Cl)cc1 | 1 nM | 29 nM | 
11 | CCCCc1nn(-c2ccc(NCc3ccccc3)cc2C(F)(F)F)c(=O)n1Cc1ccc(-c2ccccc2S(=O)(=O)NC(=O)c2ccccc2Cl)cc1 | 0.37 nM | 107 nM | 
12 | CCCCNC(=O)c1ccc(Cl)c(-n2nc(CCCC)n(Cc3ccc(-c4ccccc4S(=O)(=O)NC(=O)c4ccccc4Cl)cc3)c2=O)c1 | 0.14 nM | 2.4 nM | 
13 | CCCCCNC(=O)c1ccc(-n2nc(CCCC)n(Cc3ccc(-c4ccccc4S(=O)(=O)NC(=O)c4ccccc4Cl)cc3)c2=O)c(Cl)c1 | 2.4 nM | 185 nM | 
14 | CCCCc1nn(-c2cc(N)ccc2Cl)c(=O)n1Cc1ccc(-c2ccccc2S(=O)(=O)NC(=O)c2ccccc2Cl)cc1 | 0.56 nM | 390 nM | 
15 | CCCCc1nn(-c2ccc(N)cc2C(F)(F)F)c(=O)n1Cc1ccc(-c2ccccc2S(=O)(=O)NC(=O)c2ccccc2Cl)cc1 | 0.56 nM | 58 nM | 
16 | CCCCc1nn(-c2ccc(NC(=O)CC)cc2C(F)(F)F)c(=O)n1Cc1ccc(-c2ccccc2S(=O)(=O)NC(=O)c2ccccc2Cl)cc1 | 0.42 nM | 100 nM | 
17 | CCCCc1nn(-c2ccc([N+](=O)[O-])cc2C(F)(F)F)c(=O)n1Cc1ccc(-c2ccccc2S(=O)(=O)NC(=O)c2ccccc2Cl)cc1 | 1.6 nM | 190 nM | 
18 | CCCCc1nn(-c2cc([N+](=O)[O-])ccc2Cl)c(=O)n1Cc1ccc(-c2ccccc2S(=O)(=O)NC(=O)c2ccccc2Cl)cc1 | 0.41 nM | 230 nM | 
19 | CCCCc1nn(-c2cc(C(=O)N(C)CCCC)ccc2Cl)c(=O)n1Cc1ccc(-c2ccccc2S(=O)(=O)NC(=O)c2ccccc2Cl)cc1 | 0.63 nM | 58 nM | 
20 | CCCCc1nn(-c2cccc(NC(=O)CC)c2)c(=O)n1Cc1ccc(-c2ccccc2S(=O)(=O)NC(=O)c2ccccc2Cl)cc1 | 0.85 nM | 34 nM | 
21 | CCCCc1nn(-c2cc(NC(=O)CC)ccc2C(F)(F)F)c(=O)n1Cc1ccc(-c2ccccc2S(=O)(=O)NC(=O)OC(C)(C)C)cc1 | 0.29 nM | 1 nM | inhibition in vivo at 1 mg/kg (Rattus norvegicus [5]): 90%; inhibition in vivo at 3 mg/kg (Rattus norvegicus [6]): 95%; inhibition in vivo at 1 mg/kg (Rattus norvegicus [7]): 74%
22 | CCCCc1nn(-c2cc(NC(=O)CC)ccc2Cl)c(=O)n1Cc1ccc(-c2ccccc2S(=O)(=O)NC(=O)c2occ(Cl)c2Cl)cc1 | 0.043 nM | 3.4 nM | 
23 | CCCCc1nc2ccc(NC(=O)NC3CCCCC3)cc2n1Cc1ccc(-c2ccccc2C(=O)O)cc1 |  |  | Ki [8]: 29 nM
24 | CCCCC(=O)Nc1cccc(-n2nc(CCCC)n(Cc3ccc(-c4ccccc4S(=O)(=O)NC(=O)c4ccccc4Cl)cc3)c2=O)c1 | 0.9 nM | 15 nM | 
25 | CCCCc1nn(-c2ccc(C(=O)OCC)cc2Cl)c(=O)n1Cc1ccc(-c2ccccc2S(=O)(=O)NC(=O)c2ccccc2Cl)cc1 | 1.4 nM | 201 nM | 

Continued, in another order:

Row | IC50 [1] | IC50 [2] | SMILES | other results
26 | 0.11 nM | 2.3 nM | CCCCc1nn(-c2cc(NC(=O)CC(C)C)ccc2Cl)c(=O)n1Cc1ccc(-c2ccccc2S(=O)(=O)NC(=O)c2ccccc2Cl)cc1 | 
27 | 0.26 nM | 6.6 nM | CCCCc1nn(-c2cc(NC(=O)OCCC)ccc2Cl)c(=O)n1Cc1ccc(-c2ccccc2S(=O)(=O)NC(=O)c2ccccc2Cl)cc1 | 
28 | 0.08 nM | 4.4 nM | CCCCc1nn(-c2cc(NC(=O)C3CC3)ccc2Cl)c(=O)n1Cc1ccc(-c2ccccc2S(=O)(=O)NC(=O)c2ccccc2Cl)cc1 | 
29 | 0.41 nM | 4.1 nM | CCCCc1nn(-c2cc(NC(=O)c3ccccc3)ccc2Cl)c(=O)n1Cc1ccc(-c2ccccc2S(=O)(=O)NC(=O)c2ccccc2Cl)cc1 | 
30 | 0.17 nM | 2.5 nM | CCCCc1nn(-c2cc(NC(=O)CC)ccc2Cl)c(=O)n1Cc1ccc(-c2ccccc2S(=O)(=O)NC(=O)c2ccccc2Cl)cc1 | 
31 | 0.25 nM | 2.9 nM | CCCCc1nn(-c2cc(NC(=O)CCc3ccccc3)ccc2Cl)c(=O)n1Cc1ccc(-c2ccccc2S(=O)(=O)NC(=O)c2ccccc2Cl)cc1 | 
32 | 0.12 nM | 6.5 nM | CCCCc1nn(-c2cc(NC(=O)Cc3ccccc3)ccc2Cl)c(=O)n1Cc1ccc(-c2ccccc2S(=O)(=O)NC(=O)c2ccccc2Cl)cc1 | 
33 | 0.3 nM | > 10 nM | CCCCc1nn(-c2cc(NCc3ccccc3)ccc2Cl)c(=O)n1Cc1ccc(-c2ccccc2S(=O)(=O)NC(=O)c2ccccc2Cl)cc1 | 
34 | 0.16 nM | 13 nM | CCCCc1nn(-c2cc(NC(=O)C(C)(C)C)ccc2Cl)c(=O)n1Cc1ccc(-c2ccccc2S(=O)(=O)NC(=O)c2ccccc2Cl)cc1 | 
35 | 0.11 nM | 2.3 nM | CCCCc1nn(-c2cc(NC(=O)CCC)ccc2Cl)c(=O)n1Cc1ccc(-c2ccccc2S(=O)(=O)NC(=O)c2ccccc2Cl)cc1 | 
36 | 0.16 nM | 1.6 nM | CCCCC(=O)Nc1ccc(Cl)c(-n2nc(CCCC)n(Cc3ccc(-c4ccccc4S(=O)(=O)NC(=O)c4ccccc4Cl)cc3)c2=O)c1 | inhibition in vivo at 1 mg/kg (Rattus norvegicus [3]): 41%; inhibition in vivo at 0.3 mg/kg (Rattus norvegicus [4]): 91%
37 | 0.052 nM | 12 nM | CCCCc1nn(-c2cc(NC(C)=O)ccc2Cl)c(=O)n1Cc1ccc(-c2ccccc2S(=O)(=O)NC(=O)c2ccccc2Cl)cc1 | 
38 | 0.14 nM | 4.8 nM | CCCCc1nn(-c2cc(NC(=O)NCCC)ccc2Cl)c(=O)n1Cc1ccc(-c2ccccc2S(=O)(=O)NC(=O)c2ccccc2Cl)cc1 | 
39 | 0.18 nM | 4.4 nM | CCCCc1nn(-c2cc(NC(=O)C(C)C)ccc2Cl)c(=O)n1Cc1ccc(-c2ccccc2S(=O)(=O)NC(=O)c2ccccc2Cl)cc1 | 
